Results from ChEMBL document CHEMBL4665639, “N-Benzylanilines as Fatty Acid Synthesis Inhibitors against Biofilm-related Methicillin-resistant Staphylococcus aureus” (ACS Med Chem Lett, 2019).
Calls of active or inactive are those of the source.

Legend:
Staphylococcus aureus [1] = experiment: Antibiofilm activity against methicillin-resistant Staphylococcus aureus clinical isolate 3 assessed as disruption of preformed biofilm up to 2 mg/L after 24 hrs by MTT assay; type: functional, organism-based; details: dose mg/L <=2, time 24.0 hrs
Summary of the method: (§1)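 Biofilms of clinical MRSA isolates that form biofilm in culture were preformed for 24 h and then exposed to compound to measure disruption. Significance of control vs treated is given at p < 0.05, 0.01 and 0.001.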

Staphylococcus aureus [2] = experiment: Antibacterial activity against methicillin-resistant Staphylococcus aureus clinical isolate 13 assessed as bacterial growth inhibition after 24 hrs by CLSI protocol based broth microdilution assay; type: functional
Summary of the method: (§2)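 Broth dilution MIC against 19 multidrug-resistant clinical S. aureus isolates, each taken from a different specimen type.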

Staphylococcus aureus [3] = experiment: Antibacterial activity against methicillin-resistant Staphylococcus aureus clinical isolate 19 assessed as bacterial growth inhibition after 24 hrs by CLSI protocol based broth microdilution assay; type: functional; summary of the method: as §2
Staphylococcus aureus [4] = experiment: Antibiofilm activity against methicillin-resistant Staphylococcus aureus clinical isolate 11 assessed as disruption of preformed biofilm up to 2 mg/L after 24 hrs by MTT assay; type: functional, organism-based; details: dose mg/L <=2, time 24.0 hrs; summary of the method: as §1
Staphylococcus aureus [5] = experiment: Antibacterial activity against methicillin-resistant Staphylococcus aureus clinical isolate 12 assessed as bacterial growth inhibition after 24 hrs by CLSI protocol based broth microdilution assay; type: functional; summary of the method: as §2
Staphylococcus aureus [6] = experiment: Antibacterial activity against methicillin-resistant Staphylococcus aureus clinical isolate 7 assessed as bacterial growth inhibition after 24 hrs by CLSI protocol based broth microdilution assay; type: functional; summary of the method: as §2
Candida albicans = experiment: Antifungal activity against Candida albicans assessed as fungal growth inhibition after 24 hrs by CLSI protocol based broth microdilution assay; type: functional
Staphylococcus aureus [7] = experiment: Antibiofilm activity against methicillin-resistant Staphylococcus aureus clinical isolate 17 assessed as disruption of preformed biofilm up to 2 mg/L after 24 hrs by MTT assay; type: functional, organism-based; details: dose mg/L <=2, time 24.0 hrs; summary of the method: as §1
Staphylococcus aureus [8] = experiment: Antibiofilm activity against methicillin-resistant Staphylococcus aureus ATCC 43300 assessed as reduction in biofilm biomass up to 1 mg/L after 24 hrs by scanning electronic microscopic imaging analysis; type: functional, organism-based; details: dose mg/L <=1, time 24.0 hrs
Summary of the method: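 Scanning electron microscopy of 24 h MRSA ATCC 43300 biofilm, untreated or grown with stepwise increasing compound concentrations.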

Staphylococcus aureus [9] = experiment: Antibiofilm activity against methicillin-resistant Staphylococcus aureus clinical isolate 4 assessed as disruption of preformed biofilm up to 2 mg/L after 24 hrs by MTT assay; type: functional, organism-based; details: dose mg/L <=2, time 24.0 hrs; summary of the method: as §1
Staphylococcus aureus [10] = experiment: Antibiofilm activity against methicillin-resistant Staphylococcus aureus ATCC 43300 assessed as inhibition of biofilm at 0.5 to 2 mg/L after 24 hrs by MTT assay; type: functional, organism-based; details: dose mg/L 0.5-2, time 24.0 hrs
Summary of the method: (§3)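 Biofilm growth of MRSA ATCC 43300 measured in the presence of compound in cultivation plates, with a DMSO control. Significance of control vs treated is given at p < 0.05, 0.01 and 0.001.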

Staphylococcus aureus [11] = experiment: Antibacterial activity against methicillin-resistant Staphylococcus aureus clinical isolate 14 assessed as bacterial growth inhibition after 24 hrs by CLSI protocol based broth microdilution assay; type: functional; summary of the method: as §2
Staphylococcus aureus [12] = experiment: Antibacterial activity against methicillin-resistant Staphylococcus aureus clinical isolate 17 assessed as bacterial growth inhibition after 24 hrs by CLSI protocol based broth microdilution assay; type: functional; summary of the method: as §2
Staphylococcus aureus [13] = experiment: Antibiofilm activity against methicillin-resistant Staphylococcus aureus ATCC 43300 assessed as reduction in biofilm biomass at 0.5 to 4 mg/L after 24 hrs by MTT assay; type: functional, organism-based; details: dose mg/L 0.5-4, time 24.0 hrs; summary of the method: as §3
Staphylococcus aureus [14] = experiment: Antibiofilm activity against methicillin-resistant Staphylococcus aureus clinical isolate 12 assessed as disruption of preformed biofilm up to 2 mg/L after 24 hrs by MTT assay; type: functional, organism-based; details: dose mg/L <=2, time 24.0 hrs; summary of the method: as §1
Staphylococcus aureus [15] = experiment: Antibacterial activity against methicillin-resistant Staphylococcus aureus clinical isolate 9 assessed as bacterial growth inhibition after 24 hrs by CLSI protocol based broth microdilution assay; type: functional; summary of the method: as §2
Staphylococcus aureus [16] = experiment: Antibacterial activity against methicillin-resistant Staphylococcus aureus clinical isolate 18 assessed as bacterial growth inhibition after 24 hrs by CLSI protocol based broth microdilution assay; type: functional; summary of the method: as §2
Bacillus cereus = experiment: Antibacterial activity against Bacillus cereus assessed as bacterial growth inhibition after 24 hrs by CLSI protocol based broth microdilution assay; type: functional
Staphylococcus aureus [17] = experiment: Antibiofilm activity against methicillin-resistant Staphylococcus aureus clinical isolate 5 assessed as disruption of preformed biofilm up to 2 mg/L after 24 hrs by MTT assay; type: functional, organism-based; details: dose mg/L <=2, time 24.0 hrs; summary of the method: as §1
Enterococcus faecium = experiment: Antibacterial activity against Enterococcus faecium assessed as bacterial growth inhibition after 24 hrs by CLSI protocol based broth microdilution assay; type: functional
Staphylococcus aureus [18] = experiment: Antibacterial activity against methicillin-resistant Staphylococcus aureus clinical isolate 5 assessed as bacterial growth inhibition after 24 hrs by CLSI protocol based broth microdilution assay; type: functional; summary of the method: as §2
Staphylococcus aureus [19] = experiment: Antibacterial activity against Staphylococcus aureus assessed as bacterial growth inhibition after 24 hrs by CLSI protocol based broth microdilution assay; type: functional
Staphylococcus aureus [20] = experiment: Antibiofilm activity against methicillin-resistant Staphylococcus aureus clinical isolate 18 assessed as disruption of preformed biofilm up to 2 mg/L after 24 hrs by MTT assay; type: functional, organism-based; details: dose mg/L <=2, time 24.0 hrs; summary of the method: as §1
Staphylococcus aureus [21] = experiment: Antibacterial activity against methicillin-resistant Staphylococcus aureus clinical isolate 10 assessed as bacterial growth inhibition after 24 hrs by CLSI protocol based broth microdilution assay; type: functional; summary of the method: as §2
Staphylococcus aureus [22] = experiment: Antibacterial activity against methicillin-resistant Staphylococcus aureus clinical isolate 8 assessed as bacterial growth inhibition after 24 hrs by CLSI protocol based broth microdilution assay; type: functional; summary of the method: as §2
Candida tropicalis = experiment: Antifungal activity against Candida tropicalis assessed as fungal growth inhibition after 24 hrs by CLSI protocol based broth microdilution assay; type: functional
Staphylococcus aureus [23] = experiment: Antibacterial activity against methicillin-resistant Staphylococcus aureus clinical isolate 1 assessed as bacterial growth inhibition after 24 hrs by CLSI protocol based broth microdilution assay; type: functional; summary of the method: as §2
Staphylococcus aureus [24] = experiment: Antibacterial activity against methicillin-resistant Staphylococcus aureus clinical isolate 15 assessed as bacterial growth inhibition after 24 hrs by CLSI protocol based broth microdilution assay; type: functional; summary of the method: as §2
Staphylococcus aureus [25] = experiment: Inhibition of Staphylococcus aureus ATCC 6538 fabI expressed in Escherichia coli BL21 (DE3) assessed as oxidation of NADPH to NADP+ using trans-2-octenoyl CoA as substrate incubated for 2 hrs in presence of NADPH by spectrophotometric analysis
Staphylococcus aureus [26] = experiment: Antibiofilm activity against methicillin-resistant Staphylococcus aureus clinical isolate 2 assessed as disruption of preformed biofilm up to 2 mg/L after 24 hrs by MTT assay; type: functional, organism-based; details: dose mg/L <=2, time 24.0 hrs; summary of the method: as §1
Staphylococcus aureus [27] = experiment: Antibacterial activity against methicillin-resistant Staphylococcus aureus clinical isolate 6 assessed as bacterial growth inhibition after 24 hrs by CLSI protocol based broth microdilution assay; type: functional; summary of the method: as §2
Staphylococcus aureus [28] = experiment: Antibacterial activity against methicillin-resistant Staphylococcus aureus clinical isolate 4 assessed as bacterial growth inhibition after 24 hrs by CLSI protocol based broth microdilution assay; type: functional; summary of the method: as §2
Pseudomonas aeruginosa = experiment: Antibacterial activity against Pseudomonas aeruginosa assessed as bacterial growth inhibition after 24 hrs by CLSI protocol based broth microdilution assay; type: functional
Staphylococcus aureus [29] = experiment: Antibacterial activity against methicillin-resistant Staphylococcus aureus clinical isolate 16 assessed as bacterial growth inhibition after 24 hrs by CLSI protocol based broth microdilution assay; type: functional; summary of the method: as §2
GES1 = experiment: Cytotoxicity against human GES1 cells assessed as reduction in cell viability at 80 mg/L after 24 hrs by MTT assay relative to control; type: cell-based; details: ges1, 24 h, at 80 µg/mL
Staphylococcus aureus [30] = experiment: Antibacterial activity against methicillin-resistant Staphylococcus aureus clinical isolate 2 assessed as bacterial growth inhibition after 24 hrs by CLSI protocol based broth microdilution assay; type: functional; summary of the method: as §2
Staphylococcus aureus [31] = experiment: Binding affinity to Staphylococcus aureus ATCC 6538 fabI expressed in Escherichia coli BL21 (DE3) assessed as tetramer transition of partial dimer resulting in peak shift at 1:10:10 ratio incubated for overnight in presence of NADP+ by analytical size exclusion chromatography; details: time 12.0 hrs
Escherichia coli = experiment: Antibacterial activity against Escherichia coli assessed as bacterial growth inhibition after 24 hrs by CLSI protocol based broth microdilution assay; type: functional
L02 = experiment: Cytotoxicity against human L02 cells assessed as reduction in cell viability at 80 mg/L after 24 hrs by MTT assay relative to control; type: cell-based; details: l02, 24 h, at 80 µg/mL
Staphylococcus aureus [32] = experiment: Antibiofilm activity against methicillin-resistant Staphylococcus aureus clinical isolate 6 assessed as disruption of preformed biofilm up to 2 mg/L after 24 hrs by MTT assay; type: functional, organism-based; details: dose mg/L <=2, time 24.0 hrs; summary of the method: as §1
Staphylococcus aureus [33] = experiment: Antibiofilm activity against methicillin-resistant Staphylococcus aureus clinical isolate 16 assessed as disruption of preformed biofilm up to 2 mg/L after 24 hrs by MTT assay; type: functional, organism-based; details: dose mg/L <=2, time 24.0 hrs; summary of the method: as §1
Staphylococcus aureus [34] = experiment: Antibacterial activity against methicillin-resistant Staphylococcus aureus clinical isolate 11 assessed as bacterial growth inhibition after 24 hrs by CLSI protocol based broth microdilution assay; type: functional; summary of the method: as §2
Staphylococcus aureus [35] = experiment: Antibacterial activity against methicillin-resistant Staphylococcus aureus clinical isolate 3 assessed as bacterial growth inhibition after 24 hrs by CLSI protocol based broth microdilution assay; type: functional; summary of the method: as §2
Staphylococcus aureus [36] = experiment: Antibacterial activity against methicillin-resistant Staphylococcus aureus assessed as bacterial growth inhibition after 24 hrs by CLSI protocol based broth microdilution assay; type: functional

Oc1c(Br)cc(Cl)cc1CNc1cc(C(F)(F)F)ccc1Cl
≥ 64 µg/mL: MIC (Candida albicans) | MIC (Candida tropicalis) | MIC (Pseudomonas aeruginosa) | MIC (Escherichia coli)
50%: Activity (GES1) | Activity (L02)
≤ 1 µg/mL: MIC (Staphylococcus aureus [2]) | MIC (Staphylococcus aureus [3]) | MIC (Staphylococcus aureus [5]) | MIC (Staphylococcus aureus [6]) | MIC (Staphylococcus aureus [11]) | MIC (Staphylococcus aureus [12]) | MIC (Staphylococcus aureus [15]) | MIC (Staphylococcus aureus [16]) | MIC (Staphylococcus aureus [18]) | MIC (Staphylococcus aureus [21]) | MIC (Staphylococcus aureus [22]) | MIC (Staphylococcus aureus [23]) | MIC (Staphylococcus aureus [24]) | MIC (Staphylococcus aureus [27]) | MIC (Staphylococcus aureus [28]) | MIC (Staphylococcus aureus [29]) | MIC (Staphylococcus aureus [30]) | MIC (Staphylococcus aureus [34]) | MIC (Staphylococcus aureus [35])
≤ 2 µg/mL: MIC (Bacillus cereus) | MIC (Enterococcus faecium) | MIC (Staphylococcus aureus [19])
active: Activity (Staphylococcus aureus [1]) | Activity (Staphylococcus aureus [4]) | Activity (Staphylococcus aureus [7]) | inhibition (Staphylococcus aureus [8]) | Activity (Staphylococcus aureus [9]) | inhibition (Staphylococcus aureus [10]) | Activity (Staphylococcus aureus [13]) | Activity (Staphylococcus aureus [14]) | Activity (Staphylococcus aureus [17]) | Activity (Staphylococcus aureus [20]) | inhibition (Staphylococcus aureus [25]) | Activity (Staphylococcus aureus [26]) | Activity (Staphylococcus aureus [31]) | Activity (Staphylococcus aureus [32]) | Activity (Staphylococcus aureus [33])

Oc1ccc(Br)cc1CNc1cc(C(F)(F)F)ccc1Cl
1 µg/mL: MIC (Staphylococcus aureus [36])
≤ 2 µg/mL: MIC (Bacillus cereus) | MIC (Enterococcus faecium)
2 µg/mL: MIC (Staphylococcus aureus [19])
≥ 64 µg/mL: MIC (Candida albicans) | MIC (Candida tropicalis) | MIC (Pseudomonas aeruginosa) | MIC (Escherichia coli)
active: Activity (Staphylococcus aureus [13]) | inhibition (Staphylococcus aureus [25])
